Screening data: PubChem, Broad Institute
Casp6 inh – caspase-6 (human) enzyme inhibition. P55212. 350,000 tested, 0.53% active. inhibition, % at 12.5 µM. purified caspase-6, Z-VEID-R110 cleavage fluorescence;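 active = mean inhibition across replicates at least about 35%, with every replicate also reaching that limit, limit read from the data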;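 note: 0% = median of neutral control wells and 100% = no fluorescence left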
Target sequence (P55212 24-179 limits assumed): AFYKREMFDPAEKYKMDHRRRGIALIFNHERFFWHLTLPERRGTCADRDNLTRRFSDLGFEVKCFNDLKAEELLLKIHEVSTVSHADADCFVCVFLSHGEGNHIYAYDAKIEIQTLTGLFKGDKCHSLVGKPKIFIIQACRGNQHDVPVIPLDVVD
Target sequence (P55212 194-293 limits assumed): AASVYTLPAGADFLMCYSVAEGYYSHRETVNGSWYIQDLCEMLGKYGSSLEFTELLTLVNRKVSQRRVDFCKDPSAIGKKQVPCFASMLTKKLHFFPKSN
XiGFP reactiv – reactivates the inactive X chromosome in mouse fibroblasts | XiGFP mouse fibroblasts, % GFP-positive cells imaging, 3 d; cells co-treated with 5-aza-dC sensitizer; scaled so ellipticine positive control = 100% | AID 743238 | 360,000 tested, 0.055% active | activation, % at 7.58 µM;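 active = mean normalized replicate activation at least 10% and every replicate at or above 10%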;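 note: 0% = median of on-plate neutral control wells and 100% = ellipticine 6 µM median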
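Material: SV40-immortalized XiGFP fibroblast cells, line 68-5-11 | Buffer or medium: DMEM containing 5-aza-dC | Dosing: One concentration, pinned | Times: 3 d treatment, 15 min room-temperature fixation | Controls: Ellipticine 6 µM positive control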
FN deposition inh – fibronectin deposition inhibition; AH1F fibroblasts, Alexa488-fibronectin deposition fluorescence, overnight; inhibition, % at 12.6 µM; 350,000 tested, 0.086% active; AID 743247;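 active = mean inhibition across replicates of 30% or more, regardless of how many single replicates reach that level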;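 note: positive control wells lacked labelled fibronectin entirely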
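Material – AH1F fibroblast monolayer, labelled fibronectin deposition · Reagent – labelled fibronectin 24 nM · Timing – 1 h adhesion, overnight exposure · Measured by – fluorescence at 485 nm excitation, 525 nm emission · Read-out – inhibition of fibronectin deposition signal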
DENV2 CPE – DENV2-induced cell death inhibition | DENV2-infected cells, cytopathic effect rescue, plate reader | CPE inhibition, % at 9.99 µM | 350,000 tested, 1.7% active | AID 651640; in the data active = CPE inhibition above about 20%, passing the limit was not always enough; tested in BHK-21 cells;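 note: 0% = median of neutral control wells and 100% = median of positive control wells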
CaV13 ICDI inh – Primary screen for inhibitors of IQ motif and Ca2+-dependent inactivation inhibitor domain binding in CACNA1D, Förster resonance energy transfer in living cells, …. HEK cells, CFP/YFP FRET ICDI-IQ, plate reader, 10 min; percent FRET-ratio fall versus neutral wells. 340,000 tested, 0.098% active. inhibition, % at 12.3 µM;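 active = mean replicate inhibition of at least 30% and at least 1% of replicates passing that level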;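 note: 0% = median of the neutral control wells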
* = called active by the depositor; ? = inconclusive; nt = not tested or not shown; ! = a repeat was not active. Shown are actives, neighbours in structure and some others; about 2% of the full set was active somewhere.

SMILES	Casp6 inh	XiGFP reactiv	FN deposition inh	DENV2 CPE	CaV13 ICDI inh
COc1ccc2c3c(n(C)c2c1)[C@@H](CO)N(C(=O)Cc1ccccc1)CC31CN(C)C1	1	0	4	0	nt
COc1ccc(-c2ccc([C@@H]3[C@H]4CN(C(=O)C5CC5)CC(=O)N4[C@H]3CO)cc2)cc1	0	0	-16	31*	nt
Cc1ccc(NC(=O)CSc2nccn2C)cc1F	-3	0	nt	18	nt
CC(Sc1nc2cc(Cl)ccc2s1)C(=O)Nc1cccc(S(=O)(=O)N2CCOCC2)c1 (stereo not drawn)	0	0	7	33*	-5
O=C(c1cccnc1)N1C[C@H]2[C@@H](c3ccccc31)[C@H](CO)N2CC1CCCCC1	-2	0	nt	-4	nt
CCCNC(=O)N1CC2(CN(S(=O)(=O)CC)C2)c2c(n(C)c3cc(OC)ccc23)[C@H]1CO	1	0	nt	0	nt
C[C@H](CO)N1C[C@H](C)[C@H](CN(C)Cc2ccc(-c3ccccc3)cc2)Oc2ccc(NC(=O)Nc3cccc4ccccc34)cc2C1=O	0	2	nt	25*	nt
CC(C)C#Cc1ccc([C@H]2[C@H]3CN(C(=O)c4ccc5c(c4)OCO5)CCCCN3[C@H]2CO)cc1	-1	0	nt	-2	nt
C[C@H](CO)N1C[C@H](C)[C@H](CN(C)Cc2cccnc2)Oc2ncc(C#CC3(O)CCCC3)cc2C1=O	3	0	-5	7	nt
Cn1ccnc1SCC(=O)Nc1cccc(C#N)c1	0	0	nt	87*	-5
O=C(c1ccccn1)N1[C@@H](CO)[C@@H](c2ccccc2)C12CN(Cc1ccccc1F)C2	nt	0	3	nt	nt
C[C@H]1CN(C)C(=O)c2cccnc2O[C@@H]1CN(C)C	nt	0	-5	nt	nt
CN(C)C(=O)c1ccc(-c2ccc([C@@H]3[C@@H](C#N)N(C(=O)C4CCCC4)[C@H]3CO)cc2)cc1	-4	0	7	-2	nt
COc1ccc(Nc2ncnc3sccc23)c(OC)c1	-2	0	2	4	-7
CCOC(=O)C(C(=O)OCC)C(Nc1ccccc1)c1ccccc1 (stereo not drawn)	1	0	3	-3	-3
COc1cccc(/C=C2\SC(=S)N(CCCC(=O)N3CCCCC3)C2=O)c1	-6	0	1	27*	-5
C[C@H]1CN([C@@H](C)CO)S(=O)(=O)c2ccc(-c3cncnc3)cc2O[C@@H]1CN(C)Cc1ccncc1	-2	0	nt	-4	nt
C[C@@H]1CCCCO[C@H](CN(C)CC2CCCCC2)[C@@H](C)CN([C@H](C)CO)C(=O)c2cc(NS(=O)(=O)c3ccccc3)ccc2O1	1	0	nt	28*	nt
CCOC(=O)CNC(=O)N1CCc2ccc(NC(=O)c3ccccc3OC)cc2C1	-2	0	-4	-1	-19
C[C@H](CO)N1C[C@H](C)[C@H](CN(C)Cc2ccc(Cl)c(Cl)c2)OCCCC[C@H](C)Oc2ccc(NS(C)(=O)=O)cc2C1=O	-2	-1	nt	-8	nt
CO[C@H]1CN(C)C(=O)c2ccc(NC(=O)c3ccccc3)cc2OC[C@@H](C)NC[C@@H]1C	-1	0	-3	2	nt
COc1cccc(C#Cc2ccc3c(c2)[C@H]2[C@H](CCN2S(=O)(=O)c2cccc(OC)c2)[C@H](CO)N3)c1	-1	0	0	38*	nt
CCN(Cc1ccccc1)S(=O)(=O)c1ccc(C(=O)N(CCCN(C)C)c2nc3cc(C)cc(C)c3s2)cc1	-14	0	-3	78*	-4
COc1ccc(CN(C)C[C@H]2Oc3ccc(NC(=O)Nc4ccc(C(F)(F)F)cc4)cc3C(=O)N([C@@H](C)CO)C[C@H]2C)cc1	1	1	13	4	nt
Cc1cnc(NC(=O)C2CC(=O)N(c3cccc(Cl)c3)C2)s1 (stereo not drawn)	-1	0	1	33*	-5
SMILES	Casp6 inh	XiGFP reactiv	FN deposition inh	DENV2 CPE	CaV13 ICDI inh
CCCNC(=O)Nc1ccc2c(c1)OC[C@@H](C)N(Cc1ccc(-c3ccccn3)cc1)C[C@@H](C)[C@H](OC)CN(C)C2=O	-2	0	-2	2	nt
Cc1cc(F)ccc1-c1cc(C(=O)NCc2ccc(C(F)(F)F)cc2)[nH]n1	2	0	-9	7	-8
C[C@H]1CN([C@@H](C)CO)C(=O)CCCn2cc(nn2)CO[C@@H]1CN(C)C(=O)CCC(F)(F)F	45*!	0	-1	6	-6
O=C1c2ccccc2S(=O)(=O)c2cc(C(=O)N3CCN(c4ccc(Cl)cn4)CC3)ccc21	2	0	-6	42*	-9
CC1CCC(NC(=O)C2CCN(S(=O)(=O)c3ccc4nc5c(c(C(=O)O)c4c3)CC(C)CC5)CC2)CC1 (stereo not drawn)	21	0	6	?	-1
CC1CCC(CN2C(Nc3ccccc3)=NC[C@@H]2C)CC1 (stereo partly drawn)	0	0	1	40*	-10
O=C1C=C(N2CCCCC2)c2ccccc2C1=O	100*	0	0	-1	-2
CO[C@H](C(=O)N(C)C[C@H]1OCc2ccccc2-c2c(n(C)c3ccccc23)C(=O)N([C@@H](C)CO)C[C@@H]1C)c1ccccc1	-1	0	-5	26*	nt
O=S(=O)(c1ccccc1)N1CC[C@H]2[C@H](CO)Nc3ccc(C#Cc4cccc(F)c4)cc3[C@H]21	2	0	25	30*	nt
COc1ccc2c(c1)C(=O)O[C@@H](c1ccccc1)C[C@@H](O)C(=O)CC2	-1	0	-8	33*	-10
CCc1ccc(NS(=O)(=O)c2cc(OC)ccc2OC)cc1	58*	nt	nt	10	-10
C[C@H]1CN([C@@H](C)CO)S(=O)(=O)c2ccc(-c3ccc(F)cc3)cc2O[C@H]1CN(C)S(C)(=O)=O	0	1	12	2	nt
Cc1cccc(S(=O)(=O)N2CCCCN3[C@H](CO)[C@H](c4ccc(-c5ccncc5)cc4)[C@@H]3C2)c1	0	0	nt	33*	nt
COc1ccc(S(=O)(=O)Nc2ccc3c(c2)C(=O)N([C@@H](C)CO)C[C@@H](C)[C@@H](CN(C)C(=O)Cc2ccccc2)OCCCC[C@@H](C)O3)cc1	-1	-1	nt	21*	nt
Cc1ccc([C@H]2C[C@H](n3cc(COC(=O)c4ccccc4)nn3)[C@@H](O)CN2C(=O)C2CCCCC2)cc1	-1	0	12	52*	-11
O=C(O)C1Oc2cc3ccccc3cc2O1	55*	0	4	0	-4
O=C(C[C@@H]1C=C[C@H](NC(=O)Nc2cc(F)ccc2F)[C@H](CO)O1)Nc1ccc(-c2ccccc2)cc1	-2	1	-7	10	nt
CC(C)c1ccc(-c2nc3c([nH]2)c(=O)n(C)c(=O)n3C)cc1	nt	nt	nt	nt	-1
COc1ccc(CN(C)C[C@@H]2OCCCC[C@@H](C)Oc3ccc(NS(C)(=O)=O)cc3C(=O)N([C@@H](C)CO)C[C@@H]2C)cc1	-5	0	nt	-15	nt
